Bioassay records: PubChem BioAssay, Broad Institute
aSyn UTR inh – 5' untranslated region of α-synuclein, MLPCN primary screen; alpha-synuclein 5'UTR reporter, inhibitor activity; inhibition, % (tested at 7.5 µM); 300,000 tested, 0.82% active; AID 1813; in the data active means inhibition above about 60%; inconclusive means no clear call, values can overlap the other calls;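 further: H4 neuroglioblastoma cells stably carrying SNCA 5'UTR luciferase fusion; 0% = DMSO wells and 100% = positive control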
EWS-Fli block – EWS/Fli transcriptional activity inhibition. 350,000 tested, 0.67% active. inhibition, % at 12.6 µM. A673 NR0B1-luciferase reporter, viability-normalised. AID 651661;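 active means mean inhibition of at least 50% after viability correction, with every replicate also passing that limit; inconclusive means mean reaches 50% but only one of two replicates passes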;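 further: firefly luciferase signal divided by Alamar Blue viability fluorescence both relative to DMSO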
Shn3 inh set2 – Schnurri-3 reporter inhibition in Clone20 osteoblasts | Clone20 osteoblast Shn3 3'UTR firefly luciferase, 24 h | inhibition, % at 12.5 µM | 360,000 tested, 0.52% active;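 active means mean inhibition of at least 75% with every replicate also reaching 75%; inconclusive means mean inhibition at least 75% but some replicate below; inactive means mean inhibition below 75%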;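 further: 0% = median of neutral control wells and 100% = pilot-screen positive control compound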
LMP1 NFkB inh – inhibitors of Epstein-Barr LMP1-induced NF-kappaB reporter | AID 504558 | LMP1-induced NF-kappaB luciferase reporter cells, luminescence | inhibition, % at 12.5 µM | 350,000 tested, 0.69% active; in the data active means inhibition above about 41%; inconclusive means no clear call, values can overlap the other calls;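 further: 0% = neutral control wells and 100% = reference inhibitor control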
PAX8 inh HTS – PAX8 transcriptional activity inhibition; inhibition, % at 12.6 µM; 360,000 tested, 1.2% active; AID 652154; RMG-I TPO-luciferase reporter, SteadyGlo, 24 h;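 active means mean replicate inhibition at least 60% with every replicate also reaching 60%; inconclusive means only one of the two criteria is met; inactive means mean below 60% and not all replicates reaching 60%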;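 further: luciferase light reporting Pax8 driven TPO promoter activity; plate controls were median of neutral control wells for no effect and mitoxantrone controls for full effect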
FN deposit inh – fibronectin deposition inhibition; 350,000 tested, 0.086% active; AH1F fibroblasts, Alexa488-fibronectin deposition fluorescence, overnight; AID 743247; inhibition, % at 12.6 µM;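 active means mean inhibition across replicates of 30% or more, regardless of how many single replicates reach that level; inconclusive means mean under 30% yet at least half of replicates reach 30%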;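 further: positive control wells lacked labelled fibronectin entirely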
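Test system: AH1F fibroblast monolayer depositing Alexa488-labelled fibronectin into matrix. Input: 10000 cells per well. Technique: fluorescence, ex 485 nm, em 525 nm. Buffer or medium: DMEM plus 2% serum, read in PBS. Timing: 1 h cell adhesion before compound, then overnight fibronectin incubation. Compound: single dose, pinned. Read-out basis: inhibition from reduced deposited-fibronectin fluorescence.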
* hit, by the source's call; ? = inconclusive; · = not tested or not shown. Compounds with a hit are over-represented: about 2.1% of the library has one in this group of screens.

SMILES | aSyn UTR inh | EWS-Fli block | Shn3 inh set2 | LMP1 NFkB inh | PAX8 inh HTS | FN deposit inh
O=C(Oc1ccc(/C=N/Nc2ccccc2)cc1)c1ccccc1 | -24.5 | · | -15.8 | -9.2 | 12.3 | 12.6
O=c1nc(N/N=C/c2ccccn2)cn[nH]1 | 27.3 | 24.7 | ? | 1.5 | 59.0 | 7.0
C[C@@H]1CN([C@@H](C)CO)S(=O)(=O)c2ccc(-c3ccc(C#N)cc3)cc2O[C@@H]1CN(C)Cc1cccc(F)c1 | · | -11.1 | · | · | 63.5* | ·
COc1c(Cl)cc(C(=O)NN)cc1Cl | 98.7* | -6.0 | -50.8 | -4.9 | 3.3 | -1.4
CC(C)(C)[Si](C)(C)OC[C@@H]1[C@H]2c3ccccc3O[C@]1(C)NC(=S)N2C(=O)c1ccccc1 | · | 9.5 | · | · | 95.2* | ·
COc1ccc(CN2[C@@H](CO)[C@@H]3c4ccccc4N(C(=O)CC(F)(F)F)C[C@@H]32)cc1 | · | 23.1 | · | · | 19.8 | ·
O=C(c1cccc(F)c1)N1CC[C@H]2[C@H](CO)Nc3ccc(-c4ccccc4)cc3[C@H]21 | · | -3.5 | · | · | · | -0.6
CCn1c2ccccc2c2cc(/C=N/n3cnnc3)ccc21 | 37.5 | · | 27.5 | 83.0* | · | ·
O=C1C=C(NCCc2cc(Br)c(O)c(Br)c2)C(=O)c2ncccc21 | · | 19.1 | 93.6* | 18.2 | 101.4* | 6.6
COc1ccccc1NC(=O)N(C)C[C@@H]1Oc2ncc(C#CCC(C)C)cc2C(=O)N([C@@H](C)CO)C[C@H]1C | · | -2.7 | · | · | · | ·
COC(=O)C[C@@H]1CC[C@H]2[C@H](COc3ccc(NC(=O)Nc4cccc(Cl)c4)cc3C(=O)N2C)O1 | · | ? | · | · | 13.5 | -25.1
CN(CCOc1ccc(Cl)cc1)C(=O)c1cccc(S(=O)(=O)N2CCN(c3ccc(F)cc3)CC2)c1 | · | · | 89.0* | 3.0 | · | ·
Cc1cccc(N2CCN(Cc3cn(C)nc3-c3ccccc3F)CC2)n1 | -7.8 | 58.8* | -17.9 | 10.2 | 11.7 | 5.2
CN(C)CCCNC(=O)C[C@H]1C[C@H](C(=O)N2CCCCC2)[C@@]2(CCc3ccccc3)c3[nH]c4ccc(Cl)cc4c3CCN2C1=O | · | 62.9* | 6.8 | 2.1 | -5.4 | -2.2
CS(=O)(=O)N1[C@@H]2Cn3c(ccc(-c4cccc(F)c4)c3=O)[C@H]1[C@@H](C(=O)N1CCOCC1)[C@@H]2CO | · | -2.4 | · | · | -8.5 | ·
C[C@H]1CN([C@@H](C)CO)S(=O)(=O)c2ccc(C#CC3CCCC3)cc2O[C@@H]1CN(C)Cc1cccnc1 | · | 19.2 | · | · | 98.0* | 8.5
Cc1ccc(-c2cc(=O)c3cc(C)ccc3[nH]2)cc1 | -36.3 | 59.1* | -32.6 | 23.7 | -1.0 | 7.3
COC(=O)c1ccc2c(c1)C(C)(C)C(/C=C/c1ccc(O)cc1)=[N+]2C | 119.3* | · | 98.7* | 88.8* | · | ·
O=C(Nc1ccc(F)cc1)Nc1cc(OCC(F)(F)F)cc(OCC(F)(F)F)c1 | 86.0* | · | 90.3* | 28.4 | 82.8* | -1.5
Cc1cc(C(=O)N2CC=C(c3ccccc3)CC2)c2ccccc2n1 | 43.3 | 72.0* | 36.9 | 10.4 | 46.3 | 3.8
N#CC1=C(N)Oc2c(ccc3ccccc23)C1c1cccs1 (stereo unspecified) | 110.2* | · | · | · | · | ·
C=CCSc1nnc(NC(=O)C2CC(=O)N(c3ccc4c(c3)OCCO4)C2)s1 (stereo unspecified) | · | 10.8 | -5.0 | 2.3 | 80.6* | -4.5
CC(=O)N1CCN(C(=O)c2cc(C)nc3ccccc23)CC1 | 2.9 | 5.1 | 7.5 | -0.4 | 5.3 | -2.3
Cc1ccccc1CN(c1ccc(C(=O)NCc2cccnc2)cc1)S(C)(=O)=O | 14.2 | 11.1 | -18.1 | 52.0* | -10.1 | 2.9
Cc1ccc(NC2=CC(=O)C(=O)c3ccccc32)cc1 | 102.9* | · | 4.8 | -16.8 | 9.4 | -5.3
SMILES | aSyn UTR inh | EWS-Fli block | Shn3 inh set2 | LMP1 NFkB inh | PAX8 inh HTS | FN deposit inh
CC(=O)Nc1cccc2c1O[C@H](CN(C)S(C)(=O)=O)[C@H](C)CN(C)C2=O | · | · | · | · | · | -9.9
COc1ccc2c(c1)c1c(c(=O)n(-c3ccc(C)cc3)c(=O)n1CC(=O)NCC1CCCO1)n2C (stereo unspecified) | · | 7.3 | -23.0 | 3.2 | -0.3 | 2.6
Cc1ccc(S(=O)(=O)N(C)C[C@@H]2OCCCC[C@H](C)Oc3ccc(NC(=O)NC4CCCCC4)cc3C(=O)N([C@H](C)CO)C[C@H]2C)cc1 | · | 17.0 | · | · | 18.4 | 2.1
O=C(NCCN1CCOCC1)c1ccc(Cl)c(Cl)c1 | 4.4 | -4.0 | -14.0 | -5.2 | 2.7 | -5.0
COc1ccc(S(=O)(=O)N(C)C[C@@H]2OCCCC[C@@H](C)Oc3ccc(NS(=O)(=O)c4ccc(Cl)cc4)cc3C(=O)N([C@@H](C)CO)C[C@H]2C)cc1 | · | 12.4 | · | · | 66.2* | -5.9
O=C(NCc1cccnc1)c1cccc(NS(=O)(=O)c2ccc(Br)cc2)c1 | -25.7 | 58.1* | 25.1 | -10.1 | 20.5 | 13.2
CC(C)Oc1ccccc1C1CC(=O)Nc2cc3c(cc21)OCCO3 (stereo unspecified) | 72.8* | · | 77.1 | 1.6 | 80.0* | -3.9
CC(C)NC(=O)Nc1ccc2c(c1)CC(=O)N([C@@H](C)CO)C[C@@H](C)[C@H](CN(C)Cc1ccc(-c3ccccc3)cc1)O2 | · | 9.7 | · | · | 16.5 | ·
O=C(Cc1ccncc1)Nc1ccc2c(c1)[C@@H]1C[C@H](CC(=O)NC3CCCC3)O[C@H](CO)[C@@H]1O2 | · | 6.9 | · | · | 5.2 | -0.3
CCOC(=O)Cc1csc(NC(=O)Nc2ccc(Cl)cc2)n1 | -13.0 | 7.6 | -2.8 | 4.6 | -3.1 | 3.3
O=C(Cc1ccccn1)NCC[C@@H]1CC[C@H](NS(=O)(=O)c2ccc(Cl)cc2)[C@@H](CO)O1 | · | -3.7 | · | · | 1.3 | -7.4
Cc1ccc(S(=O)(=O)N(C)C[C@H]2Oc3ccc(NC(=O)Nc4ccc5c(c4)OCO5)cc3CC(=O)N([C@H](C)CO)C[C@@H]2C)cc1 | · | 10.3 | · | · | 14.6 | ·
C[C@@H]1CN([C@@H](C)CO)C(=O)c2cc(NC(=O)C3CCCCC3)ccc2O[C@H]1CN(C)Cc1ccncc1 | · | 7.2 | · | · | 9.3 | ·
COc1ccc(CC(=O)NCc2ccc(-n3cccc3)cc2)cc1OC | 63.9* | 59.8* | 15.6 | 30.6 | 27.2 | 6.5
c1ccc(-c2noc(-c3ccc4ccccc4c3)n2)nc1 | 113.1* | · | 88.6* | 82.5* | · | ·
C[C@H](CO)N1C[C@H](C)[C@@H](CN(C)Cc2ccncc2)Oc2cc(-c3ccccc3)ccc2S1(=O)=O | · | 18.2 | · | · | · | -5.2
CN(C)CC(=O)N[C@@H]1C=C[C@H](CC(=O)NCCN2CCCCC2)O[C@@H]1CO | · | -4.6 | · | · | 7.6 | -32.8
OC1(c2cccc(C(F)(F)F)c2)CCN(c2ncnc3c2[nH]c2ccc(F)cc23)CC1 | · | · | 89.1* | 44.0* | · | ·
CCOC(=O)CCc1ccc(NC(=O)/C=C/c2ccc([N+](=O)[O-])o2)cc1 | · | 50.9* | 9.5 | -65.6 | 40.3 | 2.6
CNC(=O)C[C@@H]1CC[C@@H]2[C@H](COC[C@@H](O)CN2C(=O)Nc2ccc3c(c2)OCO3)O1 | · | · | · | · | · | -15.9
S=C(NN=Cc1ccc2c(c1)OCO2)NN=Cc1ccc2c(c1)OCO2 | · | -13.6 | -20.3 | 1.1 | -37.6 | -1.8
CCOc1ccc(N(C)S(=O)(=O)c2ccc(-c3cc(C)no3)s2)cc1 | -58.7 | 54.9* | 13.2 | -4.7 | 23.9 | 0.0
